Measured values from ChEMBL document CHEMBL4371075, “α-Amino Diphenyl Phosphonates as Novel Inhibitors of Escherichia coli ClpP Protease” (J Med Chem, 2019).
Calls of active or inactive are those of the source. The calls are words filed in the database; no cut-off is given here.

How the values were obtained:
[1] = molecular target: alpha-chymotrypsin (Bos taurus, UniProt P00766); assay: Inhibition of bovine alpha-chymotrypsin assessed as residual activity at 200 uM relative to control; details: cattle, read-out: Activity
In short: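 Bovine α-chymotrypsin (40 nM) with compound at 200 µM and Suc-LY-AMC (100 µM) in 150 mM NaCl, 10 mM CaCl2, 50 mM Tris-HCl, 0.05% Brij 35. AMC fluorescence read-out; residual activity relative to control without compound.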

[2] = test system: HepG2; assay: Cytotoxicity against human HepG2 cells after 48 hrs by CellTiter-Glo assay; type: cell-based; details: HepG2, 48 h
In short: (§1)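 Human cells seeded (2000 cells/well; A549 500 cells/well), 24 h at 37 °C, 5% CO2, then compounds added (final DMSO 1%), 1:3 dilution series from 100 µM, 48 h exposure. ATP read by CellTiter-Glo luminescence relative to DMSO-treated cells; DMSO (1%) negative and valinomycin (10 µM) positive controls; plates accepted at Z' > 0.5.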

[3] = molecular target: ATP-dependent Clp protease proteolytic subunit (Escherichia coli (strain K12)) (UniProt P0A6G7); assay: Inhibition of Escherichia coli C-terminal His6-tagged ClpP expressed Escherichia coli SG1146a at 200 uM using Suc-LY-AMC as substrate preincubated for 10 mins followed by substrate addition and measured over 1 hr by fluorescence assay relative to control
In short: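 E. coli ClpP (625 nM) in 100 mM NaCl, 100 mM Hepes pH 7.5, 0.05% Brij 35, preincubated with compound (200 µM final, triplicates) 10 min at 30 °C. Suc-LY-AMC added (75 µM), fluorescence (ex 350/em 435 nm) followed over 1 h at 30 °C. Inhibition relative to 2% DMSO vehicle; Z-LY-CMK (200 µM) positive control; plates valid at Z' > 0.6.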

[4] = test system: HeLa; assay: Cytotoxicity against human HeLa cells after 48 hrs by CellTiter-Glo assay; type: cell-based; in short: as §1
[5] = molecular target: ATP-dependent Clp protease proteolytic subunit (Escherichia coli (strain K12), UniProt P0A6G7); assay: Inhibition of Escherichia coli C-terminal His6-tagged ClpP expressed Escherichia coli SG1146a using Suc-LY-AMC as substrate preincubated for 10 mins followed by substrate addition and measured over 1 hr by fluorescence assay
In short: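 ClpP at 625 nM with compound serial dilutions (1:3 or 1:2) in 100 mM NaCl, 100 mM Hepes pH 7.5, 0.05% Brij 35, preincubated 10 min at 30 °C. Suc-LY-AMC added (75 µM), fluorescence (ex 350/em 435 nm) tracked 1 h at 30 °C against DMSO vehicle (2% v/v).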

[6] = test system: A549; assay: Cytotoxicity against human A549 cells after 48 hrs by CellTiter-Glo assay; type: cell-based; details: A549, 48 h; in short: as §1
[7] = molecular target: ATP-dependent Clp protease proteolytic subunit (Escherichia coli (strain K12)) (UniProt P0A6G7); assay: Reversible binding affinity to Escherichia coli C-terminal His6-tagged ClpP expressed Escherichia coli SG1146a up to 320 uM measured after cessation of compound treatment by SPR analysis
In short: (§2)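 His-tagged E. coli ClpP amine-coupled to chip (80 µg/mL in 10 mM sodium acetate pH 4). Running buffer 150 mM NaCl, 10 mM Hepes, 3 mM EDTA, 0.05% Tween-20, 3.2% DMSO; 20 µL/min, 6 min injection, up to 300 s dissociation; 2.5–320 µM range. Reference-channel subtracted, DMSO/bulk-shift corrected; return to baseline after injection end judged.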

[8] = test system: Escherichia coli ClpP (C-terminal His6-tagged); assay: Selectivity index, ratio of EC50 for human A549 cells to IC50 for Escherichia coli C-terminal His6-tagged ClpP expressed Escherichia coli SG1146a; type: toxicity; details: read-out: Selectivity Index
[9] = test system: Escherichia coli; assay: Growth inhibition of tolC-deficient Escherichia coli JW5503 at 100 uM measured after 24 hrs relative to control; type: functional; details: JW5503, 24 h, read-out: GI
In short: (§3)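 Single colony in saline, adjusted in MHB; final inoculum 5x10^5 CFU/mL, compound 100 µM in triplicate, 2% DMSO and ciprofloxacin controls. 37 °C, 500 rpm shaking; OD600 at time 0 and later time points to quantify growth.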

[10] = test system: Staphylococcus aureus; assay: Growth inhibition of Staphylococcus aureus ATCC 29213 at 100 uM measured after 24 hrs relative to control; type: functional; details: ATCC 29213, 24 h, read-out: GI; in short: as §3
[11] = test system: Escherichia coli; assay: Growth inhibition of ClpP-deficient Escherichia coli JW0427-1 at 100 uM measured at 1 hr time interval for 15 to 24 hrs; type: functional, organism-based
In short: (§4)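 E. coli BW25-113 and isogenic ΔclpP JW0427-1, grown overnight in MHB, diluted 1:100 in M9 + 10 mM glucose to OD600 ~0.3; assayed at OD600 0.1 with compound 100 µM, with or without DPTA NONOate (2 mM) for NO stress. 37 °C, 500 rpm; OD600 hourly for 15 or 24 h; mean of three independent experiments ± standard deviation.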

[12] = test system: Escherichia coli; assay: Growth inhibition of ClpP-deficient Escherichia coli JW0427-1 at 100 uM under nitric oxide stress condition measured at 1 hr time interval for 15 to 24 hrs in presence of DPTA NONOate; type: functional, organism-based; in short: as §4
[13] = test system: Escherichia coli; assay: Growth inhibition of wild-type Escherichia coli BW25113 at 100 uM under nitric oxide stress condition measured at 1 hr time interval for 15 to 24 hrs in presence of DPTA NONOate; type: functional, organism-based; in short: as §4
[14] = test system: Escherichia coli; assay: Growth inhibition of wild-type Escherichia coli BW25113 at 100 uM measured at 1 hr time interval for 15 to 24 hrs; type: functional, organism-based; in short: as §4
[15] = molecular target: ATP-dependent Clp protease proteolytic subunit (Escherichia coli (strain K12)) (UniProt P0A6G7); assay: Reversible binding affinity to Escherichia coli C-terminal His6-tagged ClpP expressed Escherichia coli SG1146a up to 80 uM measured after cessation of compound treatment by SPR analysis; in short: as §2
[16] = test system: Escherichia coli; assay: Growth inhibition of ClpP-deficient Escherichia coli JW0427-1 at 50 uM measured after 24 hrs in presence of efflux pump substrate PAbetaN relative to control; type: functional; details: JW0427-1, 24 h, read-out: GI
In short: (§5)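 E. coli BW25-113 wild type or ΔclpP JW0427-1 grown with compound (50 µM) plus efflux pump substrate PAβN (25 µg/ml); growth inhibition read as OD600 at 24 h, 37 °C with shaking.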

[17] = test system: Escherichia coli; assay: Growth inhibition of wild-type Escherichia coli BW25113 at 50 uM measured after 24 hrs in presence of efflux pump substrate PAbetaN relative to control; type: functional; details: BW25113, 24 h, read-out: GI; in short: as §5

ATP-dependent Clp protease proteolytic subunit, sequence (P0A6G7 whole entry): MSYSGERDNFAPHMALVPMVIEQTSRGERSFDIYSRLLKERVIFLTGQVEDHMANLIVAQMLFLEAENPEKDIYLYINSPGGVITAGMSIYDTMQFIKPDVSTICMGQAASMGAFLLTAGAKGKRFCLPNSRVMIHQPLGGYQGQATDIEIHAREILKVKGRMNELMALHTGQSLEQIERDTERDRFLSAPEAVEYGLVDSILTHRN
ATP-dependent Clp protease proteolytic subunit (Escherichia coli (strain K12)), sequence (P0A6G7 whole entry): as above

Row | Compound | activity at 200 µM [1] [%] | EC50 [2] [µM] | inhibition [3] [%] | EC50 [4] [µM] | IC50 [5] [µM] | EC50 [6] [µM] | further results
1 | COc1cccc(C(NC(=O)OCc2ccccc2)P(=O)(Oc2ccccc2)Oc2ccccc2)n1 (stereo unspecified) | ≥ 100 | ≥ 100 | 100 | ≥ 100 | 38 | ≥ 100 | –
2 | O=C(NC(c1ccc(NC(=O)C(F)(F)F)cc1)P(=O)(Oc1ccccc1)Oc1ccccc1)OCc1ccc2c(c1)OCO2 (stereo unspecified) | 46 | ≥ 100 | 93 | ≥ 100 | 8.2 | 41.5 | Activity [7]: Active; selectivity ratio [8]: < 10
3 | COC(=O)NC(c1ccc(C(=N)N)cc1)P(=O)(Oc1ccccc1)Oc1ccccc1 (stereo unspecified) | ≥ 100 | ≥ 100 | 93 | ≥ 100 | 48.1 | ≥ 100 | –
4 | N=C(N)N1CC(C(NC(=O)OCc2ccccc2)P(=O)(Oc2ccccc2)Oc2ccccc2)C1 (stereo unspecified) | ≥ 100 | ≥ 100 | 100 | ≥ 100 | 71.3 | ≥ 100 | inhibition of growth at 100 µM [9]: 99%; inhibition of growth at 100 µM [10]: 99.9%
5 | Nc1cccc(C(NC(=O)OCc2ccccc2)P(=O)(Oc2ccccc2)Oc2ccccc2)c1 (stereo unspecified) | 17.9 | 23.8 | 100 | ≥ 100 | 0.5 | 27.5 | growth inhibition (GI) [11]: inactive; growth inhibition (GI) [12]: inactive; Activity [7]: Active; growth inhibition (GI) [13]: Active; growth inhibition (GI) [14]: inactive
6 | O=C(NC(c1c[nH]c2ccc(Cl)cc12)P(=O)(Oc1ccccc1)Oc1ccccc1)OCc1ccccc1 (stereo unspecified) | ≥ 100 | 10.5 | 88 | 19.9 | 100 | 5.9 | –
7 | O=C(NC(CCc1ccc([N+](=O)[O-])cc1)P(=O)(Oc1ccccc1)Oc1ccccc1)OCc1ccccc1 (stereo unspecified) | ≥ 100 | ≥ 100 | 100 | ≥ 100 | 13.1 | ≥ 100 | –
8 | O=C(NC(c1ccc(N2CCNCC2)cc1)P(=O)(Oc1ccccc1)Oc1ccccc1)OCc1ccccc1 (stereo unspecified) | ≥ 100 | 1.1 | 100 | 8.6 | 0.6 | 0.4 | Activity [15]: Active; inhibition of growth at 100 µM [9]: 69.9%
9 | Nc1ccc(C(NC(=O)OCc2ccccc2)P(=O)(Oc2ccccc2)Oc2ccccc2)cc1 (stereo unspecified) | ≥ 100 | ≥ 100 | 96 | ≥ 100 | 39.8 | 57.8 | selectivity ratio [8]: < 10
10 | O=C(NC(Cc1ccc(C(F)(F)F)cc1)P(=O)(Oc1ccccc1)Oc1ccccc1)OCc1ccccc1 (stereo unspecified) | 93.9 | ≥ 100 | 100 | ≥ 100 | 14.2 | ≥ 100 | –
11 | C[C@H](NC(=O)[C@H](CO)NC(=O)c1cccs1)C(=O)NC(Cc1ccc(NC(=N)N)cc1)P(=O)(Oc1ccccc1)Oc1ccccc1 (stereo partly specified) | ≥ 100 | ≥ 100 | 90 | ≥ 100 | 49.5 | ≥ 100 | –
12 | N=C(NO)c1cccc(C(Nc2ncccn2)P(=O)(Oc2ccccc2)Oc2ccccc2)c1 (stereo unspecified) | – | – | 23 | – | – | – | –
13 | O=C(NC(c1ccc(NC(=O)C(F)(F)F)cc1)P(=O)(Oc1ccccc1)Oc1ccccc1)OCc1ccccc1 (stereo unspecified) | – | – | 15 | – | – | – | –
14 | CN(C)c1ccc(C(NC(=O)OCc2ccccc2)P(=O)(Oc2ccccc2)Oc2ccccc2)cc1 (stereo unspecified) | ≥ 100 | 28.4 | 100 | ≥ 100 | 0.6 | 65.6 | Activity [7]: Active
15 | COC(=O)NC(Cc1ccc(NC(=N)N)cc1)P(=O)(Oc1ccccc1)Oc1ccccc1 (stereo unspecified) | – | – | 27 | – | – | – | –
16 | N=C(N)Nc1ccc(C(NC(=O)OCc2ccccc2)P(=O)(Oc2ccccc2)Oc2ccccc2)cc1 (stereo unspecified) | – | – | 29 | – | – | – | –
17 | N=C(N)Nc1cccc2c(C(NC(=O)OCc3ccccc3)P(=O)(Oc3ccccc3)Oc3ccccc3)cccc12 (stereo unspecified) | – | – | 38 | – | – | – | –
18 | O=C(NC(CC1CCNCC1)P(=O)(Oc1ccccc1)Oc1ccccc1)OCc1ccccc1 (stereo unspecified) | – | – | 16 | – | – | – | –
19 | [N-]=[N+]=NCCOCCOC(=O)NC(Cc1ccc(NC(=N)N)cc1)P(=O)(Oc1ccccc1)Oc1ccccc1 (stereo unspecified) | – | – | 68 | – | – | – | –
20 | N=C(N)c1ccc2cc(C(NC(=O)OCc3ccccc3)P(=O)(Oc3ccccc3)Oc3ccccc3)ccc2c1 (stereo unspecified) | ≥ 100 | 28.3 | 81 | 19.9 | 79.7 | 25.6 | inhibition of growth at 100 µM [9]: 98.9%; inhibition of growth at 50 µM [16]: 99.4%; inhibition of growth at 50 µM [17]: 98.5%
